Assay results: ChEMBL document CHEMBL1138275, “Activity of sulfonium bisphosphonates on tumor cell lines” (J Med Chem, 2007)

Legend:
NCI-H460 = test: Growth inhibition of human NCI-H460 cells after 4 days by MTT assay; type: functional, cell-based; conditions: NCI-H460, 96 h
Summary of the method: (§1)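 Cell lines from NCI, grown in RPMI-1640 with 2 mM L-glutamine and 10% FBS at 37 °C, 5% CO2, 100% humidity. Aqueous 0.01 M stocks, half-log serial dilutions in medium, typically 316 µM to 10 nM. 5000 cells/well exposed 4 days. MTT added for 2 h, detergent lysis, overnight dark at room temperature, A600 read. IC50 from rectangular hyperbolic fit of percent inhibition.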

MCF7 = test: Growth inhibition of human MCF7 cells after 4 days by MTT assay; type: functional, cell-based; conditions: MCF7, 96 h
SF-268 = test: Growth inhibition of human SF268 cells after 4 days by MTT assay; type: functional, cell-based; conditions: SF-268, 96 h; summary of the method: as §1
[1] = molecular target: T1, Farnesyl pyrophosphate synthase (Homo sapiens, UniProt P14324); test: Inhibition of human FPPS
T1 sequence (P14324 whole entry): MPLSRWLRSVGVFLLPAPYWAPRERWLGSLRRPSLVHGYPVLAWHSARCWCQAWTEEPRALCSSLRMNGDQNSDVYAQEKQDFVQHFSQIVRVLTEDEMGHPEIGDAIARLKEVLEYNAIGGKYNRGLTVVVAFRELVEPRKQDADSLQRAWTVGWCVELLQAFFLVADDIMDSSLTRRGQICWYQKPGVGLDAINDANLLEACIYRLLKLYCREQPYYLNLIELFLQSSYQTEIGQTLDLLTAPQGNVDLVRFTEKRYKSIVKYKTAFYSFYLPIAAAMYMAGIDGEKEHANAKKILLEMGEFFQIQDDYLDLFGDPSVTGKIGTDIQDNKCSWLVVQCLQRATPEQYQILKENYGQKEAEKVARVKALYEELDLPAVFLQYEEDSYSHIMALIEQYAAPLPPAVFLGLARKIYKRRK

| SMILES | IC50 (NCI-H460; read-out: IC50) [µM] | IC50 (MCF7; read-out: IC50) [µM] | IC50 (SF-268; read-out: IC50) [µM] | IC50 ([1]; read-out: IC50) [µM] | IC50 (NCI-H460; read-out: pIC50 (converted)) [µM] | IC50 (MCF7; read-out: pIC50 (converted)) [µM] | IC50 (SF-268; read-out: pIC50 (converted)) [µM] | IC50 ([1]; read-out: pIC50 (converted)) [µM] |
| --- | --- | --- | --- | --- | --- | --- | --- | --- |
| C[S+](C)CCC(O)(P(=O)([O-])O)P(=O)(O)O (stereo unspecified) | 95.1 | 258 | 100 | 9 | – | – | – | – |
| O=P([O-])(O)C(C[S+]1CCCC1)P(=O)(O)O (stereo unspecified) | 83.2 | 95.5 | 87.8 | – | 79.4 | 100 | 79.4 | – |
| C[S+](CCCCc1ccccc1)CC(P(=O)([O-])O)P(=O)(O)O (stereo unspecified) | 47.9 | 45.7 | 43.9 | – | 50.1 | 50.1 | 39.8 | – |
| O=P([O-])(O)C(O)(CC[S+]1CCCCC1)P(=O)(O)O (stereo unspecified) | 355 | 513 | 431 | – | 316 | 501 | 398 | – |
| CCCCCCCCCC[S+](C)CC(P(=O)([O-])O)P(=O)(O)O (stereo unspecified) | 0.32 | 0.62 | 0.37 | 0.24 | 0.316 | 0.631 | 0.398 | – |
| O=P([O-])(O)C(O)(C[S+]1CCCC1)P(=O)(O)O (stereo unspecified) | 126 | 100 | 101 | – | 126 | 100 | 100 | – |
| CCCCCCCCCCCC[S+](C)CC(P(=O)([O-])O)P(=O)(O)O (stereo unspecified) | 0.21 | – | 0.29 | – | 0.2 | – | 0.316 | – |
| CCCCCCCCCCCCCCCCCC[S+](C)CC(P(=O)([O-])O)P(=O)(O)O (stereo unspecified) | 1.23 | 1.41 | 1.71 | 7.45 | 1.26 | 1.26 | 1.58 | – |
| CCC[S+](C)CC(O)(P(=O)([O-])O)P(=O)(O)O (stereo unspecified) | 74.1 | 162 | 96.1 | – | 79.4 | 158 | 100 | – |
| C[S+](CCCc1ccccc1)CCC(O)(P(=O)([O-])O)P(=O)(O)O (stereo unspecified) | 66.1 | 105 | 65.9 | – | 63.1 | 100 | 63.1 | – |
| CCCCCCCCCCCCC[S+](C)CC(P(=O)([O-])O)P(=O)(O)O (stereo unspecified) | 3.4 | 2.8 | 3.1 | – | – | – | – | – |
| CCCCCCCC[S+](C)CC(P(=O)([O-])O)P(=O)(O)O (stereo unspecified) | 12.3 | 21.4 | 14.7 | – | 12.6 | 20 | 15.8 | – |
| C[S+](CCCc1ccccc1)CC(O)(P(=O)([O-])O)P(=O)(O)O (stereo unspecified) | 13.8 | 17.8 | 10.7 | – | 12.6 | 15.8 | 10 | – |
| C[S+](CCc1ccccc1)CCC(O)(P(=O)([O-])O)P(=O)(O)O (stereo unspecified) | 183 | 251 | 198 | – | – | – | – | – |
| CCCCCCCCCCCCCC[S+](C)CC(P(=O)([O-])O)P(=O)(O)O (stereo unspecified) | 0.48 | 11 | 0.88 | 8.47 | 0.501 | 10 | 0.794 | – |
| C[S+](CCCCCc1ccccc1)CC(P(=O)([O-])O)P(=O)(O)O (stereo unspecified) | 23.4 | 21.4 | 17.9 | – | 25.1 | 20 | 15.8 | – |

| SMILES | IC50 (NCI-H460; read-out: IC50) [µM] | IC50 (MCF7; read-out: IC50) [µM] | IC50 (SF-268; read-out: IC50) [µM] | IC50 ([1]; read-out: IC50) [µM] | IC50 (NCI-H460; read-out: pIC50 (converted)) [µM] | IC50 (MCF7; read-out: pIC50 (converted)) [µM] | IC50 (SF-268; read-out: pIC50 (converted)) [µM] | IC50 ([1]; read-out: pIC50 (converted)) [µM] |
| --- | --- | --- | --- | --- | --- | --- | --- | --- |
| CCCCCCCC[S+](C)CCC(O)(P(=O)([O-])O)P(=O)(O)O (stereo unspecified) | 25.7 | 32.4 | 20.3 | – | 25.1 | 31.6 | 20 | – |
| O=P([O-])(O)C(O)(CC[S+]1CCC(c2ccccc2)C1)P(=O)(O)O (stereo unspecified) | 245 | 339 | 264 | – | 251 | 316 | 251 | – |
| O=P([O-])(O)C(O)(C[S+]1CCCCC1)P(=O)(O)O (stereo unspecified) | 209 | 302 | 240 | – | 200 | 316 | 251 | – |
| C[S+](C)CC(O)(P(=O)([O-])O)P(=O)(O)O (stereo unspecified) | 191 | 200 | 171 | 1.03 | 200 | 200 | 158 | – |
| C[S+](CCCc1ccccc1)CC(P(=O)([O-])O)P(=O)(O)O (stereo unspecified) | 55 | 57.5 | 48.6 | – | 50.1 | 63.1 | 50.1 | – |
| CCCCCCCCCCC[S+](C)CC(P(=O)([O-])O)P(=O)(O)O (stereo unspecified) | 3.7 | 14.2 | 3.7 | – | – | – | – | – |
| CCCCCCCCCCCCCCCC[S+](C)CC(P(=O)([O-])O)P(=O)(O)O (stereo unspecified) | 1.41 | 1.12 | 1.08 | 45.6 | 1.26 | 1 | 1 | – |
| C[S+](CCCOc1ccccc1)CCC(O)(P(=O)([O-])O)P(=O)(O)O (stereo unspecified) | 151 | 184 | 171 | – | – | – | – | – |
| C[S+](CCCOc1ccccc1)CC(O)(P(=O)([O-])O)P(=O)(O)O (stereo unspecified) | 16.6 | 93.3 | 34.5 | – | 15.8 | 100 | 31.6 | – |
| CCC[S+](C)CC(P(=O)([O-])O)P(=O)(O)O (stereo unspecified) | 95.5 | 240 | 223 | 0.53 | 100 | 251 | 200 | – |
| O=P([O-])(O)C(O)(CC[S+]1CCCC1)P(=O)(O)O (stereo unspecified) | 158 | 195 | 129 | – | 158 | 200 | 126 | – |
| CCCCCCCCCCCCCCCCCCCC[S+](C)CC(P(=O)([O-])O)P(=O)(O)O (stereo unspecified) | 1.15 | 0.95 | 1.49 | 27.4 | 1.26 | 1 | 1.58 | 0.251 |
| CCCCC[S+](C)CCC(O)(P(=O)([O-])O)P(=O)(O)O (stereo unspecified) | 200 | 389 | 196 | – | 200 | 398 | 200 | – |
| CCCCC[S+](C)CC(P(=O)([O-])O)P(=O)(O)O (stereo unspecified) | 128 | 224 | 189 | 1.08 | – | – | – | – |
| CCC[S+](C)CCC(O)(P(=O)([O-])O)P(=O)(O)O (stereo unspecified) | 759 | 813 | 714 | – | 794 | 794 | 631 | – |
